Broadly, the EC50 is the midpoint of the concentration-response curve. The IC50 is the concentration at which inhibition is half-maximal. High values mean a need for much substance, low ones inhibition by little substance.

The record followed here is ChEMBL document CHEMBL1806396, “Development of potent B-RafV600E inhibitors containing an arylsulfonamide headgroup” (Bioorg Med Chem Lett, 2011).

Test [1] has as its system SK-MEL-28. As to the kind of experiment: Antiproliferative activity against human SK-MEL-28 cells expressing B-Raf V600E mutant after 3 days by CellTiter-Glo assay. It is filed as functional, cell-based. The gist of the method:
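SKMEL28 melanoma cells grown in EMEM + 10% FBS, 1% pen-strep, 1% sodium pyruvate, 37 °C, humidified 5% CO2; plated 500 cells/well. 10-point dilution 20 µM down to 0.001 µM, final DMSO 0.2%, 3 days. Total ATP read by CellTiter-Glo as cell-number surrogate. % growth inhibition vs control wells; IC50 by 4-parameter fit; mean of two experiments.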
A general note: Cellular ATP, detected with luciferase, serves as a proxy for viable cell number.

Test [2] concerns the target T1, Serine/threonine-protein kinase B-raf (Homo sapiens, UniProt P15056, V600E). Put plainly: Inhibition of B-Raf V600E mutant in human SK-MEL-28 cells assessed as reduction of ERK phosphorylation after 1 hr. It is filed as cell-based. The gist of the method:
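SKMEL28 cells (EMEM + 10% FBS) plated at 20,000 cells/well; 10-point dilution 20 µM to 0.001 µM, final DMSO 0.2%, 1 h. Fixed in 3.7% formaldehyde, permeabilized with 0.1% Triton X-100. Anti-ERK and anti-phospho-ERK primaries overnight at 4 °C, IR-dye secondaries 1 h, in-cell western on LiCor Odyssey. % inhibition of ERK phosphorylation vs control; IC50 by 4-parameter fit; means of 2–5 experiments.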

In test [3] the target is T1, Serine/threonine-protein kinase B-raf. Put plainly: Inhibition of B-Raf V600E mutant.
In test [4] the target is T2, TGF-beta receptor type-1 (Homo sapiens, UniProt P36897).
T2 sequence (P36897 whole entry): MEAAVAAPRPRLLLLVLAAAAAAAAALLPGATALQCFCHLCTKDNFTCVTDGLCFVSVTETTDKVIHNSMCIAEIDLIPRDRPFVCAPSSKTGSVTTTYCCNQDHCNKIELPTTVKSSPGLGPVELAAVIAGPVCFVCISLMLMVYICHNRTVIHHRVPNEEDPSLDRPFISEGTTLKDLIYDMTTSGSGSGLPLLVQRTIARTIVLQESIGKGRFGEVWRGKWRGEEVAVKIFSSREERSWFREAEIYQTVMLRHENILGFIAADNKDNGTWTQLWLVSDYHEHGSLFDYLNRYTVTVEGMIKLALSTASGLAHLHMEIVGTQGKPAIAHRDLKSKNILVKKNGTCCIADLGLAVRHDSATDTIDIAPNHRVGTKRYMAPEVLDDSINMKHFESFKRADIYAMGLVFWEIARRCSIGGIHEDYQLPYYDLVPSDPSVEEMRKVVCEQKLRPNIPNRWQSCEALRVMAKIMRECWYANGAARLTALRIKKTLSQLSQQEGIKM
Put plainly: Inhibition of ALK5.

For test [5], the target named is Receptor tyrosine-protein kinase erbB-4 (Homo sapiens, UniProt Q15303). Put plainly: Inhibition of ErbB4.
Test [6] addresses Activin receptor type-2B (Homo sapiens, UniProt Q13705). As to the kind of experiment: Inhibition of ACTR-2B.
The target in test [7] is Tyrosine-protein kinase BTK (Homo sapiens, UniProt Q06187). As to the kind of experiment: Inhibition of Btk.
The target in test [8] is Tyrosine-protein kinase Lck (Homo sapiens, UniProt P06239). As to the kind of experiment: Inhibition of Lck.
For test [9], the target named is Tyrosine-protein kinase Lyn (Homo sapiens, UniProt P07948). As to the kind of experiment: Inhibition of Lyn.
For test [10], the system named is HFF. Put plainly: Antiproliferative activity against HFF after 3 days by CellTiter-Glo assay. It is filed as cell-based. The conditions noted are these: Homo sapiens, 72 h.

T1 sequence (P15056 2-766 V600E limits assumed): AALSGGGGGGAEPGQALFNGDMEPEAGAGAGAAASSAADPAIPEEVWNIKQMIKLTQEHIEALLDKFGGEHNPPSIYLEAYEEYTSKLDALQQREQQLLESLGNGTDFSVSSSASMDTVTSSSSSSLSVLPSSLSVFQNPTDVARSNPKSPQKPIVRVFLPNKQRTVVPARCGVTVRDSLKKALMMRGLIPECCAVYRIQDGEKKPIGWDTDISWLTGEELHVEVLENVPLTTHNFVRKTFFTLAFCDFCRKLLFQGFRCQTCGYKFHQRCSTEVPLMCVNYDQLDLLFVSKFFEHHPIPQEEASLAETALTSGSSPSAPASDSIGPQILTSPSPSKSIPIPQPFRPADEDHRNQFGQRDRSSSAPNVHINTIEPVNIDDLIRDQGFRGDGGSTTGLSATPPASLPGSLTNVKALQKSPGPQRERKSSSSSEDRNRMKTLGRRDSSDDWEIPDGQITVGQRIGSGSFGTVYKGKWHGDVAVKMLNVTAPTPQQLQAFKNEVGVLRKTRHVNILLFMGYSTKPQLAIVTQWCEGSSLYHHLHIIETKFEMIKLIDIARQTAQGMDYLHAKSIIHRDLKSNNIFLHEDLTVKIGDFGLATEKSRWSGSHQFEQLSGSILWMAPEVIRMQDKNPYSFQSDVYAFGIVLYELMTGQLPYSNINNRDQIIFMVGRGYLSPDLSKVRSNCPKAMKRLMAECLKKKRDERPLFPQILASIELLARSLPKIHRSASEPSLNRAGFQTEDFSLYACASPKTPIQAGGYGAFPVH
Sequence of Tyrosine-protein kinase Lyn (P07948 whole entry): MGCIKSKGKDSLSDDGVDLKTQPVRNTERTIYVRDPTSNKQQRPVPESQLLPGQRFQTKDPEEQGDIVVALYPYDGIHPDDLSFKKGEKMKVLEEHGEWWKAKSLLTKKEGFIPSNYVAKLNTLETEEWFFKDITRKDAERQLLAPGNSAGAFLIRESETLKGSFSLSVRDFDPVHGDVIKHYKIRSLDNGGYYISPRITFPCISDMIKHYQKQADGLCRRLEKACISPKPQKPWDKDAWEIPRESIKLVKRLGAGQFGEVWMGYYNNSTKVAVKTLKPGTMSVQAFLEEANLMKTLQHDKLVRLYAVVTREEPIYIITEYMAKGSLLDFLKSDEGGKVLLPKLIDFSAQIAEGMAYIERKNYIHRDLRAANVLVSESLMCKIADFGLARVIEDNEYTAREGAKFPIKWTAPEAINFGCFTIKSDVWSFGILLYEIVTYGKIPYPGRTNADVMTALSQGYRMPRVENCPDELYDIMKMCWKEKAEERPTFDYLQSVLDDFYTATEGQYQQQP
Sequence of Receptor tyrosine-protein kinase erbB-4 (Q15303 whole entry): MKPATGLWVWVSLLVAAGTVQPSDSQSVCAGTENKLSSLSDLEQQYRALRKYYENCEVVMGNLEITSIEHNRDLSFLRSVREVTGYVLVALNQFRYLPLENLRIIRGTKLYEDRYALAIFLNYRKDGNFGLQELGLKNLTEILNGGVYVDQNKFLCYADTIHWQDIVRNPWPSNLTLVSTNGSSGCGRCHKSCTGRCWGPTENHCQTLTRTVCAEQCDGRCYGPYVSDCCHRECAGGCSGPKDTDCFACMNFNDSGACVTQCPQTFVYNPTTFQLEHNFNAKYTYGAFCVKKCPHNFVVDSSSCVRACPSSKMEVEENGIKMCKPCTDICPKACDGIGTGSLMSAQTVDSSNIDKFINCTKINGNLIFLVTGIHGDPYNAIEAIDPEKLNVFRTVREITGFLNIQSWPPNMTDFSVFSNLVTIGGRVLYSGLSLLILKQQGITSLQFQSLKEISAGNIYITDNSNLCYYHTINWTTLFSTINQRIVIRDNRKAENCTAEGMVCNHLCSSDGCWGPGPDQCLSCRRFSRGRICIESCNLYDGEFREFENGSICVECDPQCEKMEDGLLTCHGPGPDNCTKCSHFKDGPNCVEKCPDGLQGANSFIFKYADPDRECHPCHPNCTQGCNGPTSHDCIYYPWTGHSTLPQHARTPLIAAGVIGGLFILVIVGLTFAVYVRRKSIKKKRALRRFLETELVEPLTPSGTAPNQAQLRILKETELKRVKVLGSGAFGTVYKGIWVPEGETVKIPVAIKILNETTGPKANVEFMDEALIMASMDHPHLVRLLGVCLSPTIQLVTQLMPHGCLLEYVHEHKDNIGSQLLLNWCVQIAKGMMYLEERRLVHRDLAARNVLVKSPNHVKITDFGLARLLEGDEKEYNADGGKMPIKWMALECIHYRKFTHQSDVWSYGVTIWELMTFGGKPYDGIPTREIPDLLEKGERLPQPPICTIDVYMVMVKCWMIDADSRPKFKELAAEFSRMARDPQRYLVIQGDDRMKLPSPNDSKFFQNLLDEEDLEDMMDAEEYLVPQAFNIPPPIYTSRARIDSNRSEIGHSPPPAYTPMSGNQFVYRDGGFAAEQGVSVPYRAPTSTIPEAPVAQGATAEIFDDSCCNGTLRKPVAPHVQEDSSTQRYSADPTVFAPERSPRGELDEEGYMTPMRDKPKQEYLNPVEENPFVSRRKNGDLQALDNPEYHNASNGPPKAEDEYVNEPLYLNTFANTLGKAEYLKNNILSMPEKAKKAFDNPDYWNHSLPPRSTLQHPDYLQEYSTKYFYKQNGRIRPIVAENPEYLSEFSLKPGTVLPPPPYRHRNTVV
Sequence of Tyrosine-protein kinase Lck (P06239 whole entry): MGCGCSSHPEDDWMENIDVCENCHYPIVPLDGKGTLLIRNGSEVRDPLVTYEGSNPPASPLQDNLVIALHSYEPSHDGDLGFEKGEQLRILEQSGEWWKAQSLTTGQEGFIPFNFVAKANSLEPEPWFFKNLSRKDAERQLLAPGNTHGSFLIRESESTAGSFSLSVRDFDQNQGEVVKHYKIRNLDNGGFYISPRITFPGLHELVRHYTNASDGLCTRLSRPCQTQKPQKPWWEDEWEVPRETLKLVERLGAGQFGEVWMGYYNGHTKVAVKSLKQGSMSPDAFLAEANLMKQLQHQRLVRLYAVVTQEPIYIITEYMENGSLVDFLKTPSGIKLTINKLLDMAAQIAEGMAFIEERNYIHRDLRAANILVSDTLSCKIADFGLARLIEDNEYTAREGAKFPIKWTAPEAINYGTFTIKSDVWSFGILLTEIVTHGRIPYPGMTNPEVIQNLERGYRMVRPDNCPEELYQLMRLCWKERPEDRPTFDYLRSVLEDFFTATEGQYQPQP
Sequence of Activin receptor type-2B (Q13705 whole entry): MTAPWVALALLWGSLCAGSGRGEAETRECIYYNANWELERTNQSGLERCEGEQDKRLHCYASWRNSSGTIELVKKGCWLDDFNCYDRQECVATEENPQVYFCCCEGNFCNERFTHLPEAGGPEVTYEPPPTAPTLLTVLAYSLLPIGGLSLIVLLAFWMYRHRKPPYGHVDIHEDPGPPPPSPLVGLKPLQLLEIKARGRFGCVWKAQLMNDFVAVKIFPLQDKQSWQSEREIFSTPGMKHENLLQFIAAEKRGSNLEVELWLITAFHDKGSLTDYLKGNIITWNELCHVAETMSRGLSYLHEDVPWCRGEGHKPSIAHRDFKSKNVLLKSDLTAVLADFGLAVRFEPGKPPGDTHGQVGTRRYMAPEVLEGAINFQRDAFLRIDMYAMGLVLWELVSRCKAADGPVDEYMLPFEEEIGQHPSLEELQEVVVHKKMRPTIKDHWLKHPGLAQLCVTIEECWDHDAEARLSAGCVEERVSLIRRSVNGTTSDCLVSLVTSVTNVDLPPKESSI
Sequence of Tyrosine-protein kinase BTK (Q06187 whole entry): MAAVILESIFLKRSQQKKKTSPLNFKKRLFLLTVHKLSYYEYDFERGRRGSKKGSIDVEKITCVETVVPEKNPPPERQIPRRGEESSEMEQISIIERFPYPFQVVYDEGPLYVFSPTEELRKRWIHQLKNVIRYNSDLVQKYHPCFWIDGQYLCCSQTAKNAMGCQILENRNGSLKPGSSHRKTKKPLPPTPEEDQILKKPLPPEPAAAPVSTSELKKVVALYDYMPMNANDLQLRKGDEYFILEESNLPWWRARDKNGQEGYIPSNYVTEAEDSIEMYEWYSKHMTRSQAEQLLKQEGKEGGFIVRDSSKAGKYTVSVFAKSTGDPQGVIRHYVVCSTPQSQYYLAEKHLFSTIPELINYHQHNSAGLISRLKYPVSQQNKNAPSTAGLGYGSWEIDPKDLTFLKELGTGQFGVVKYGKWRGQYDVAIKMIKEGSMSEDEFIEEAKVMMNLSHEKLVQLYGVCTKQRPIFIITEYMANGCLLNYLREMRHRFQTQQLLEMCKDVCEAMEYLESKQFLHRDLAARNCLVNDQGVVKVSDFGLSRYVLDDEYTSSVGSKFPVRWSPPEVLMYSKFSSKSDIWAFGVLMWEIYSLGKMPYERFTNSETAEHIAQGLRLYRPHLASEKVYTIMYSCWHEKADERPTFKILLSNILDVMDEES

Take `CC(=O)N1CCN(c2ccc(Nc3nccc(-c4sc(C(C)C)nc4-c4cccc(NS(=O)(=O)c5ccc(F)cc5)c4)n3)cn2)CC1`: the EC50 worked out at 69 nM in [1] (Homo sapiens, SK-MEL-28, 72 h) and 9 nM in test [2]. In addition, the IC50 in test [3] amounted to 9.5 nM.
For the compound `CC(=O)N1CCN(c2ccc(Nc3nccc(-c4sc(C(C)C)nc4-c4cccc(NS(=O)(=O)c5cccc(F)c5)c4)n3)cn2)CC1`, the EC50 in [1] (Homo sapiens, SK-MEL-28, 72 h) turned out to be 8 nM; in test [2] it was 10 nM. For the same compound, inhibition in [3] was half-maximal at 0.8 nM (IC50).
For `CCc1nc(-c2cccc(N(C)S(=O)(=O)c3ccccc3)c2)c(-c2ccnc(Nc3ccc(N4CCN(C(C)=O)CC4)nc3)n2)s1` the same measures were 8620 nM, 4730 nM and 1970 nM.
The matching figures for `CC(C)c1nc(-c2cccc(NS(=O)(=O)c3c(F)cccc3F)c2F)c(-c2ccnc(Nc3ccc(N4CCOCC4)nc3)n2)s1`: 8 nM, 11 nM and 0.5 nM.
The matching figures for `CC(C)c1nc(-c2cccc(NS(=O)(=O)c3ccccc3)c2)c(-c2ccnc(Nc3ccc4c(c3)CN(C)CC4)n2)s1`: 287 nM, 52 nM and 12 nM.
With `CC(C)c1nc(-c2cc(F)cc(NS(=O)(=O)c3c(F)cccc3F)c2)c(-c2ccnc(Nc3ccc(N4CCOCC4)nc3)n2)s1`, the EC50 in test [1] (Homo sapiens, SK-MEL-28, 72 h) came out at 14 nM; in test [2] it was 24 nM. In addition, inhibition in test [3] was half-maximal at 0.9 nM (IC50).
Consider `CC(C)c1nc(-c2ccc(F)c(NS(=O)(=O)c3c(F)cccc3F)c2)c(-c2ccnc(Nc3ccc(N4CCOCC4)nc3)n2)s1` [listing 1 of 2 here], for which the IC50 in test [4] stood at 10 nM; in [5], 10 nM; in test [6], 10 nM; in test [7], 10 nM; in test [3], 3.8 nM; in test [8], 10 nM. For the same compound, in [9], the 50% inhibitory concentration (IC50) came to 10 nM. The figures for the EC50 in test [1] (sk-mel-28) and in [2] were 47 nM and 23 nM, respectively.
For the compound `CC(C)c1nc(-c2cccc(NS(=O)(=O)c3c(F)cccc3F)c2)c(-c2ccnc(Nc3ccc(N4CCOCC4)nc3)n2)s1`, the concentration giving a half-maximal response (EC50) in test [1] (Homo sapiens, SK-MEL-28, 72 h) was found to be 6 nM; in [2], 7 nM. The compound also registered a half-maximal inhibitory concentration (IC50) in [3] of 1.2 nM.
The matching figures for `CC(=O)N1CCN(c2ccc(Nc3nccc(-c4sc(C(C)C)nc4-c4cccc(NS(=O)(=O)c5cc(F)ccc5F)c4)n3)cn2)CC1`: 8 nM, 8 nM and 0.6 nM.
For `CC(C)c1nc(-c2ccc(F)c(NS(=O)(=O)c3c(F)cccc3F)c2)c(-c2ccnc(Nc3ccc(N4CCOCC4)nc3)n2)s1` [listing 2 of 2 here], the EC50 was 15600 nM in test [10] and 52 nM in test [1] (Homo sapiens, SK-MEL-28, 72 h).
For `CC(=O)N1CCN(c2ccc(Nc3nccc(-c4sc(C(C)C)nc4-c4cccc(NS(=O)(=O)c5cccc(Cl)c5)c4)n3)cn2)CC1`, the EC50 was 85 nM in test [1] (Homo sapiens, SK-MEL-28, 72 h) and 21 nM in test [2]. For the same compound, in test [3], the IC50 came to 34 nM.
The matching figures for `CC(=O)N1CCN(c2ccc(Nc3nccc(-c4sc(C(C)C)nc4-c4cccc(NS(=O)(=O)c5ccccc5)c4)n3)cn2)CC1`: 24 nM, 7 nM and 3.6 nM.
For `CC(C)c1nc(-c2cccc(NC(=O)c3c(F)cccc3F)c2)c(-c2ccnc(Nc3ccc4c(c3)CN(C)CC4)n2)s1` the same measures were 2750 nM, 580 nM and 4 nM.
The matching figures for `CC(=O)N1CCN(c2ccc(Nc3nccc(-c4sc(C(C)C)nc4-c4cccc(NS(=O)(=O)c5ccccc5F)c4)n3)cn2)CC1`: 4 nM, 4 nM and 0.6 nM.
Take `CCc1nc(-c2cccc(CS(=O)(=O)c3ccccc3)c2)c(-c2ccnc(Nc3ccc(N4CCN(C(C)=O)CC4)nc3)n2)s1`: the EC50 in [1] (Homo sapiens, SK-MEL-28, 72 h) was 11100 nM; in [2], greater than 20000 nM. Half-maximal inhibition in test [3] (IC50) required 1360 nM.
For `CN1CCc2ccc(Nc3nccc(-c4c(-c5cccc(NC(=O)Nc6c(F)cccc6F)c5)nc5ccccn45)n3)cc2C1` the same measures were 6340 nM, greater than 20000 nM and 5 nM.
Regarding `CN1CCc2ccc(Nc3nccc(-c4c(-c5cccc(NC(=O)c6c(F)cccc6F)c5)nc5ccccn45)n3)cc2C1`, the EC50 was 5320 nM in test [1] (Homo sapiens, SK-MEL-28, 72 h) and greater than 10000 nM in test [2]. In test [3], this compound registered an IC50 of 9 nM.
The matching figures for `CN1CCc2ccc(Nc3nccc(-c4c(-c5cccc(NS(=O)(=O)c6ccccc6)c5)nc5ccccn45)n3)cc2C1`: 1110 nM, 99 nM and 132 nM.
For `CC(=O)N1CCN(c2ccc(Nc3nccc(-c4sc(C(C)C)nc4-c4cccc(NS(=O)(=O)c5c(F)cccc5F)c4)n3)cn2)CC1` the same measures were 12 nM, 10 nM and 1.3 nM.
In the case of `CN1CCc2ccc(Nc3nccc(-c4c(-c5cccc(C(=O)Nc6c(F)cccc6F)c5)nc5ccccn45)n3)cc2C1`, the EC50 in test [2] is greater than 2200 nM. Also, the IC50 in [3] came out at 12 nM.
